Data as given in ChEMBL document CHEMBL4689842, “EUbOPEN Chemogenomics Library wave 1” (2021).

Columns and labels:
U2OS [1] = experiment: Multiplex assay against U2OS; format: toxicity, cell-based; details: human
Method in brief: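 Cells stained live at seeding with Hoechst33342, BioTracker Green Microtubule Cytoskeleton Dye, MitoTracker Red and Annexin V Alexa Fluor 680 were imaged on a CQ1 microscope at 37°C and 5% CO2 after compound addition. Their classification by CellPathfinder machine-learning gating ran from Hoechst high-intensity objects versus normal cells, to healthy, pyknosed or fragmented nuclei among normal cells, to mitotic or apoptotic among pyknosed cells. Tubulin, mitochondrial-mass and membrane-permeability phenotypes are per cents of healthy-nucleus cells.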

U2OS [2] = experiment: Incucyte cell viability with U2OS; format: toxicity, cell-based; details: human, 10 µM, compound concentration 10 uM; also: filed as whole numbers so only -1 and 0 and 1 occur
[3] = 12 h, 1 µM, compound concentration 1 uM, replicate 1
[4] = 12 h, 1 µM, compound concentration 1 uM, replicate 2
[5] = 12 h, 10 µM, compound concentration 10 uM, replicate 1
[6] = 12 h, 10 µM, compound concentration 10 uM, replicate 2
[7] = 24 h, 1 µM, compound concentration 1 uM, replicate 1
[8] = 24 h, 1 µM, compound concentration 1 uM, replicate 2
[9] = 24 h, 10 µM, compound concentration 10 uM, replicate 1
[10] = 24 h, 10 µM, compound concentration 10 uM, replicate 2
[11] = 48 h, 1 µM, compound concentration 1 uM, replicate 1
[12] = 48 h, 1 µM, compound concentration 1 uM, replicate 2
[13] = 48 h, 10 µM, compound concentration 10 uM, replicate 1
[14] = 48 h, 10 µM, compound concentration 10 uM, replicate 2

Cc1c(P(=S)(c2ccccc2)c2ccccc2)n2ccccc2[n+]1C/C=C/c1ccccc1.[Br-]
Population Apoptotic (%) (U2OS [1]; [3]): 54% | Population Fragmented Nuclei (%) (U2OS [1]; [3]): 21% | Population Healthy Nuclei (%) (U2OS [1]; [3]): 69% | Population Hoechst High Intensity Objects (%) (U2OS [1]; [3]): 5% | Population Membrane Permeable-Phenotype (%) (U2OS [1]; [3]): 13% | Population Mitochondria Different-Phenotype (%) (U2OS [1]; [3]): 35% | Population Mitotic Cells (%) (U2OS [1]; [3]): 45% | Population Normal (%) (U2OS [1]; [3]): 94% | Population Pyknosed Nuclei (%) (U2OS [1]; [3]): 9% | Population Tubulin-Different-Phenotype (%) (U2OS [1]; [3]): 26% | Total Cell Count (U2OS [1]; [3]): 133 | Population Apoptotic (%) (U2OS [1]; [4]): 75% | Population Fragmented Nuclei (%) (U2OS [1]; [4]): 50% | Population Healthy Nuclei (%) (U2OS [1]; [4]): 45% | Population Hoechst High Intensity Objects (%) (U2OS [1]; [4]): 22% | Population Membrane Permeable-Phenotype (%) (U2OS [1]; [4]): 10% | Population Mitochondria Different-Phenotype (%) (U2OS [1]; [4]): 50% | Population Mitotic Cells (%) (U2OS [1]; [4]): 25% | Population Normal (%) (U2OS [1]; [4]): 77% | Population Pyknosed Nuclei (%) (U2OS [1]; [4]): 4% | Population Tubulin-Different-Phenotype (%) (U2OS [1]; [4]): 31% | Total Cell Count (U2OS [1]; [4]): 93 | Population Apoptotic (%) (U2OS [1]; [5]): 89% | Population Fragmented Nuclei (%) (U2OS [1]; [5]): 28% | Population Healthy Nuclei (%) (U2OS [1]; [5]): 9% | Population Hoechst High Intensity Objects (%) (U2OS [1]; [5]): 21% | Population Membrane Permeable-Phenotype (%) (U2OS [1]; [5]): 88% | Population Mitochondria Different-Phenotype (%) (U2OS [1]; [5]): 100% | Population Mitotic Cells (%) (U2OS [1]; [5]): 10% | Population Normal (%) (U2OS [1]; [5]): 78% | Population Pyknosed Nuclei (%) (U2OS [1]; [5]): 61% | Population Tubulin-Different-Phenotype (%) (U2OS [1]; [5]): 100% | Total Cell Count (U2OS [1]; [5]): 121 | Population Apoptotic (%) (U2OS [1]; [6]): 94% | Population Fragmented Nuclei (%) (U2OS [1]; [6]): 21% | Population Healthy Nuclei (%) (U2OS [1]; [6]): 10% | Population Hoechst High Intensity Objects (%) (U2OS [1]; [6]): 8% | Population Membrane Permeable-Phenotype (%) (U2OS [1]; [6]): 83% | Population Mitochondria Different-Phenotype (%) (U2OS [1]; [6]): 83% | Population Mitotic Cells (%) (U2OS [1]; [6]): 5% | Population Normal (%) (U2OS [1]; [6]): 91% | Population Pyknosed Nuclei (%) (U2OS [1]; [6]): 68% | Population Tubulin-Different-Phenotype (%) (U2OS [1]; [6]): 83% | Total Cell Count (U2OS [1]; [6]): 108 | Population Apoptotic (%) (U2OS [1]; [7]): 55% | Population Fragmented Nuclei (%) (U2OS [1]; [7]): 12% | Population Healthy Nuclei (%) (U2OS [1]; [7]): 73% | Population Hoechst High Intensity Objects (%) (U2OS [1]; [7]): 5% | Population Membrane Permeable-Phenotype (%) (U2OS [1]; [7]): 12% | Population Mitochondria Different-Phenotype (%) (U2OS [1]; [7]): 18% | Population Mitotic Cells (%) (U2OS [1]; [7]): 45% | Population Normal (%) (U2OS [1]; [7]): 94% | Population Pyknosed Nuclei (%) (U2OS [1]; [7]): 13% | Population Tubulin-Different-Phenotype (%) (U2OS [1]; [7]): 12% | Total Cell Count (U2OS [1]; [7]): 174 | Population Apoptotic (%) (U2OS [1]; [8]): 75% | Population Fragmented Nuclei (%) (U2OS [1]; [8]): 55% | Population Healthy Nuclei (%) (U2OS [1]; [8]): 40% | Population Hoechst High Intensity Objects (%) (U2OS [1]; [8]): 33% | Population Membrane Permeable-Phenotype (%) (U2OS [1]; [8]): 9% | Population Mitochondria Different-Phenotype (%) (U2OS [1]; [8]): 31% | Population Mitotic Cells (%) (U2OS [1]; [8]): 25% | Population Normal (%) (U2OS [1]; [8]): 66% | Population Pyknosed Nuclei (%) (U2OS [1]; [8]): 3% | Population Tubulin-Different-Phenotype (%) (U2OS [1]; [8]): 15% | Total Cell Count (U2OS [1]; [8]): 124 | Population Fragmented Nuclei (%) (U2OS [1]; [9]): 34% | Population Healthy Nuclei (%) (U2OS [1]; [9]): 4% | Population Hoechst High Intensity Objects (%) (U2OS [1]; [9]): 14% | Population Membrane Permeable-Phenotype (%) (U2OS [1]; [9]): 75% | Population Mitochondria Different-Phenotype (%) (U2OS [1]; [9]): 100% | Population Normal (%) (U2OS [1]; [9]): 85% | Population Pyknosed Nuclei (%) (U2OS [1]; [9]): 61% | Population Tubulin-Different-Phenotype (%) (U2OS [1]; [9]): 100% | Total Cell Count (U2OS [1]; [9]): 154 | Population Apoptotic (%) (U2OS [1]; [10]): 100% | Population Fragmented Nuclei (%) (U2OS [1]; [10]): 23% | Population Healthy Nuclei (%) (U2OS [1]; [10]): 38% | Population Hoechst High Intensity Objects (%) (U2OS [1]; [10]): 26% | Population Membrane Permeable-Phenotype (%) (U2OS [1]; [10]): 81% | Population Mitochondria Different-Phenotype (%) (U2OS [1]; [10]): 81% | Population Mitotic Cells (%) (U2OS [1]; [10]): 0% | Population Normal (%) (U2OS [1]; [10]): 73% | Population Pyknosed Nuclei (%) (U2OS [1]; [10]): 38% | Population Tubulin-Different-Phenotype (%) (U2OS [1]; [10]): 81% | Total Cell Count (U2OS [1]; [10]): 163 | Population Fragmented Nuclei (%) (U2OS [1]; [11]): 7% | Population Healthy Nuclei (%) (U2OS [1]; [11]): 85% | Population Hoechst High Intensity Objects (%) (U2OS [1]; [11]): 5% | Population Membrane Permeable-Phenotype (%) (U2OS [1]; [11]): 3% | Population Mitochondria Different-Phenotype (%) (U2OS [1]; [11]): 13% | Population Normal (%) (U2OS [1]; [11]): 94% | Population Pyknosed Nuclei (%) (U2OS [1]; [11]): 7% | Population Tubulin-Different-Phenotype (%) (U2OS [1]; [11]): 11% | Total Cell Count (U2OS [1]; [11]): 277 | Population Apoptotic (%) (U2OS [1]; [12]): 60% | Population Fragmented Nuclei (%) (U2OS [1]; [12]): 42% | Population Healthy Nuclei (%) (U2OS [1]; [12]): 49% | Population Hoechst High Intensity Objects (%) (U2OS [1]; [12]): 25% | Population Membrane Permeable-Phenotype (%) (U2OS [1]; [12]): 5% | Population Mitochondria Different-Phenotype (%) (U2OS [1]; [12]): 21% | Population Mitotic Cells (%) (U2OS [1]; [12]): 40% | Population Normal (%) (U2OS [1]; [12]): 74% | Population Pyknosed Nuclei (%) (U2OS [1]; [12]): 8% | Population Tubulin-Different-Phenotype (%) (U2OS [1]; [12]): 8% | Total Cell Count (U2OS [1]; [12]): 213 | Population Fragmented Nuclei (%) (U2OS [1]; [13]): 43% | Population Healthy Nuclei (%) (U2OS [1]; [13]): 3% | Population Hoechst High Intensity Objects (%) (U2OS [1]; [13]): 19% | Population Membrane Permeable-Phenotype (%) (U2OS [1]; [13]): 66% | Population Mitochondria Different-Phenotype (%) (U2OS [1]; [13]): 100% | Population Normal (%) (U2OS [1]; [13]): 80% | Population Pyknosed Nuclei (%) (U2OS [1]; [13]): 53% | Population Tubulin-Different-Phenotype (%) (U2OS [1]; [13]): 100% | Total Cell Count (U2OS [1]; [13]): 207 | Population Apoptotic (%) (U2OS [1]; [14]): 100% | Population Fragmented Nuclei (%) (U2OS [1]; [14]): 75% | Population Healthy Nuclei (%) (U2OS [1]; [14]): 18% | Population Hoechst High Intensity Objects (%) (U2OS [1]; [14]): 21% | Population Membrane Permeable-Phenotype (%) (U2OS [1]; [14]): 75% | Population Mitochondria Different-Phenotype (%) (U2OS [1]; [14]): 75% | Population Mitotic Cells (%) (U2OS [1]; [14]): 0% | Population Normal (%) (U2OS [1]; [14]): 78% | Population Pyknosed Nuclei (%) (U2OS [1]; [14]): 6% | Population Tubulin-Different-Phenotype (%) (U2OS [1]; [14]): 75% | Total Cell Count (U2OS [1]; [14]): 153 | Growth Rate (U2OS [2]; 6 h, replicate number 1, timepoint 6 hours): 0 | Growth Rate (U2OS [2]; 12 h, replicate number 1, timepoint 12 hours): 0 | Growth Rate (U2OS [2]; 18 h, replicate number 1, timepoint 18 hours): 0 | Growth Rate (U2OS [2]; 24 h, replicate number 1, timepoint 24 hours): 0
